Laboratory results as given in ChEMBL document CHEMBL1156777, “Synthesis and antiprotozoal activity of cationic 1,4-diphenyl-1H-1,2,3-triazoles” (J Med Chem, 2010).
Active and inactive are the calls of the source. The calls are words filed in the database; no cut-off is given here.

Legend:
L6 = test: Cytotoxicity against rat L6 cells after 70 hrs by alamar blue assay; type: cell-based; conditions: L6, 70 h
Summary of the method: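 Cells were exposed to serial dilutions for 70 h at 37 °C, 5% CO₂, then given resazurin for 2–3 h. IC50 came from sigmoidal curves; two independent runs in duplicate. Top concentration was 90 μg/mL, converted to μM by molecular weight.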

[1] = system: Trypanosoma brucei rhodesiense; test: Antitrypanosomal activity against Trypanosoma brucei rhodesiense STIB900 after 70 hrs by alamar blue assay; type: functional, organism-based; conditions: STIB900, 70 h
[2] = Selectivity index, ratio of IC50 for rat L6 cells to IC50 for Trypanosoma brucei rhodesiense STIB900; type: toxicity, cell-based; conditions: read-out: Ratio IC50
Summary of the method: (§1)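 Each index is L6 IC50 divided by parasite IC50. L6 values are from the 70 h resazurin assay. T. b. rhodesiense STIB900 values are from the 70 h resazurin assay. P. falciparum K1 values are from erythrocytic-stage [³H]-hypoxanthine incorporation: 48 h drug exposure, then 24 h with label. L. donovani values are from the 72 h axenic amastigote CellTiter assay.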

Plasmodium falciparum = test: Antiplasmodial activity against chloroquine-resistant Plasmodium falciparum K1 infected in human erythrocytes after 48 hrs assessed as [3H]hypoxanthine incorporation by liquid scintillation counting; type: functional, organism-based
[3] = Selectivity index, ratio of IC50 for rat L6 cells to IC50 for Plasmodium falciparum K1; type: toxicity, cell-based; conditions: read-out: Ratio IC50; summary of the method: as §1
Leishmania donovani = test: Antileishmanial activity against Leishmania donovani MHOM/SD/62/1S-CL2D; type: functional, organism-based
Summary of the method: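 Axenic amastigotes (MHOM/SD/62/1S-CL2_D) adapted from promastigotes and grown in amastigote medium at 37 °C. 6 × 10⁴ parasites per well were exposed to 2-fold serial dilutions for 72 h at 37 °C in humidified 5% CO₂. Growth was read with tetrazolium CellTiter reagent as absorbance at 490 nm. IC50 came from a four-parameter dose–response fit; duplicate determinations were averaged.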

[4] = Selectivity index, ratio of IC50 for rat L6 cells to IC50 for Leishmania donovani MHOM/SD/62/1S-CL2D; type: toxicity, cell-based; conditions: read-out: Ratio IC50; summary of the method: as §1
Mus musculus [5] = test: Toxicity in NMRI mouse infected with Trypanosoma brucei rhodesiense STIB900 assessed as survival at 5 mg/kg, ip after administered for 4 consecutive days from day 3 postinfection measured after 7 to 30 days; type: organism-based; parameters: dose 5 mg/kg, route intraperitoneal; conditions: in vivo
Summary of the method: (§2)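 Female NMRI mice infected ip with 2 × 10⁴ STIB900 bloodstream forms. Groups of four dosed ip daily on days 3–6 postinfection; compounds in DMSO diluted with water to 10% final DMSO. Untreated infected controls. Tail-blood parasitaemia checked on days 7 and 10, twice weekly to day 30, then weekly to day 60. Relapse day recorded for mean relapse day; cure means parasite-free survival to day 60.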

[6] = system: Trypanosoma brucei rhodesiense; test: Antitrypanosomal activity against Trypanosoma brucei rhodesiense STIB900 infected in NMRI mouse assessed as mean parasitemia relaps day at 5 mg/kg, ip; type: functional; conditions: route intraperitoneal; summary of the method: as §2
[7] = system: Trypanosoma brucei rhodesiense; test: Antitrypanosomal activity against Trypanosoma brucei rhodesiense STIB900 infected in NMRI mouse assessed as mean parasitemia relaps day at 20 mg/kg, ip; type: functional; conditions: route intraperitoneal
Summary of the method: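 Female NMRI mice were infected ip with 2 × 10⁴ STIB900 bloodstream forms, in groups of four. Compound in 10% DMSO/distilled water was given ip at 5 mg/kg daily on days 3–6 postinfection, with untreated infected controls. Tail-blood parasitaemia was checked on days 7 and 10, then twice weekly to day 30 and weekly to day 60. Relapse day was recorded for mean relapse day.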

Mus musculus [8] = test: Toxicity in NMRI mouse infected with Trypanosoma brucei rhodesiense STIB900 assessed as survival at 8 mg/kg, ip after administered for 4 consecutive days from day 3 postinfection measured after 7 to 30 days; type: organism-based; parameters: dose 8 mg/kg, route intraperitoneal; conditions: in vivo; summary of the method: as §2
Mus musculus [9] = test: Toxicity in NMRI mouse infected with Trypanosoma brucei rhodesiense STIB900 assessed as survival at 2 mg/kg, ip after administered for 4 consecutive days from day 3 postinfection measured after 7 to 30 days; type: organism-based; parameters: dose 2 mg/kg, route intraperitoneal; conditions: in vivo; summary of the method: as §2
[10] = system: Trypanosoma brucei rhodesiense; test: Antitrypanosomal activity against Trypanosoma brucei rhodesiense STIB900 infected in NMRI mouse assessed as mean parasitemia relaps day at 1 mg/kg, ip; type: functional; conditions: route intraperitoneal; summary of the method: as §2
Plasmodium berghei = test: Antiplasmodial activity against Plasmodium berghei infected in mice (Mus musculus) assessed as inhibition of parasitaemia at 30 mg/kg, subcutaneous for 4 days; type: functional, organism-based; parameters: dose 30 mg/kg
Summary of the method: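 P. berghei mouse model. Compound was given subcutaneously at 30 mg/kg daily for four days. The read-out was blood parasite count. For in vivo use, compounds were dissolved in DMSO and diluted with distilled water to 10% DMSO final.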

Mus musculus [11] = test: Toxicity in NMRI mouse infected with Trypanosoma brucei rhodesiense STIB900 assessed as survival at 1 mg/kg, ip after administered for 4 consecutive days from day 3 postinfection measured after 7 to 30 days; type: organism-based; parameters: dose 1 mg/kg, route intraperitoneal; conditions: in vivo; summary of the method: as §2
Mus musculus [12] = test: Toxicity in NMRI mouse infected with Trypanosoma brucei rhodesiense STIB900 assessed as survival at 10 mg/kg, ip after administered 1 day postinfection measured after 7 to 30 days; type: organism-based; parameters: dose 10 mg/kg, route intraperitoneal; conditions: in vivo
Summary of the method: (§3)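 Single-dose ip regimen at 10 mg/kg in female NMRI mice infected ip with 2 × 10⁴ STIB900 bloodstream forms, four mice per group. Dosing solution was DMSO diluted with water to 10% final DMSO. Tail-blood parasitaemia followed to day 60 postinfection, with relapse day recorded; untreated infected controls.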

[13] = system: Trypanosoma brucei rhodesiense; test: Antitrypanosomal activity against Trypanosoma brucei rhodesiense STIB900 infected in NMRI mouse assessed as mean parasitemia relaps day at 10 mg/kg, ip; type: functional; conditions: route intraperitoneal; summary of the method: as §3
Mus musculus [14] = test: Toxicity in NMRI mouse infected with Trypanosoma brucei rhodesiense STIB900 assessed as survival at 0.5 mg/kg, ip after administered for 4 consecutive days from day 3 postinfection measured after 7 to 30 days; type: organism-based; parameters: dose 0.5 mg/kg, route intraperitoneal; conditions: in vivo; summary of the method: as §2
[15] = system: Trypanosoma brucei rhodesiense; test: Antitrypanosomal activity against Trypanosoma brucei rhodesiense STIB900 infected in NMRI mouse assessed as mean parasitemia relaps day at 0.5 mg/kg, ip; type: functional; conditions: route intraperitoneal; summary of the method: as §2

SMILES | IC50 (L6) [nM] | IC50 [1] [nM] | selectivity ratio [2] | IC50 (Plasmodium falciparum) [nM] | selectivity ratio [3] | IC50 (Leishmania donovani) [nM] | selectivity ratio [4] | Activity (Mus musculus [5]) | Activity [6] [days] | Activity [7] [days] | Activity (Mus musculus [8]) | Activity (Mus musculus [9]) | Activity [10] [days] | Activity (Plasmodium berghei) | Activity (Mus musculus [11]) | Activity (Mus musculus [12]) | Activity [13] [days] | Activity (Mus musculus [14]) | Activity [15] [days]
COc1cc(C(=N)N)ccc1-n1cc(-c2cccc(C(=N)N)c2)nn1.Cl.Cl | > 192000 | 11 | > 17500 | 25 | > 7680 | 33000 | > 6 | Toxic | 13 | – | – | – | – | – | – | – | – | – | –
N=C(N)c1ccc(OCCCCCOc2ccc(C(=N)N)cc2)cc1 [PENTAMIDINE] | – | – | – | – | – | – | – | – | 20 | 26 | – | – | – | – | – | – | – | – | –
Nc1nc(N)nc(Nc2ccc([As]3SCC(CO)S3)cc2)n1 (configuration not stated) [MELARSOPROL] | – | – | – | – | – | – | – | – | – | – | Non-toxic | Non-toxic | 20 | – | – | – | – | – | –
Cl.Cl.N=C(N)c1cccc(-n2cc(-c3cc(C(=N)N)ccc3O)nn2)c1 | > 136000 | 174 | > 782 | 36 | > 3780 | 20000 | > 7 | Toxic | 14.75 | – | – | – | – | – | – | – | – | – | –
Cl.Cl.Oc1cc(C2=NCCN2)ccc1-c1cn(-c2ccc(C3=NCCN3)cc2)nn1 | > 190000 | 38 | > 5000 | 0.6 | > 317000 | 24000 | > 8 | Toxic | 10 | – | – | – | – | inactive | – | – | – | – | –
Cl.Cl.c1cc(-c2cn(-c3ccc(C4=NCCN4)cc3)nn2)ccc1C1=NCCN1 | 101000 | 53 | 1910 | 2 | 50500 | > 100000 | – | Toxic | 8 | – | – | – | – | – | – | – | – | – | –
Cl.Cl.N=C(N)c1cccc(-c2cn(-c3cccc(C(=N)N)c3)nn2)c1 | 219000 | 83 | 2640 | 21 | 10400 | 48000 | 5 | Toxic | 10 | – | – | – | – | – | – | – | – | – | –
COc1cc(C(=N)N)ccc1-c1cn(-c2cccc(C(=N)N)c2)nn1.Cl.Cl | 164000 | 5 | 32800 | 7 | 23400 | 11000 | 15 | Non-toxic | – | – | – | – | 9.5 | – | Toxic | Toxic | 23.5 | – | –
Cl.Cl.N=C(N)c1ccc(-c2cn(-c3ccc(C(=N)N)cc3)nn2)cc1 | 8100 | 4 | 2020 | 2 | 4050 | 9100 | < 1 | Non-toxic | – | – | – | – | – | – | Non-toxic | – | 27 | Toxic | 25.5
COc1ccc(C2=NCCN2)cc1-c1cn(-c2cccc(C3=NCCN3)c2)nn1.Cl.Cl | > 176000 | 6 | > 29300 | 14 | > 12600 | 4900 | > 36 | Non-toxic | – | – | – | – | 12 | – | Toxic | – | 14 | – | –
Cl.Cl.Oc1ccc(C2=NCCN2)cc1-c1cn(-c2ccc(C3=NCCN3)cc2)nn1 | > 190000 | 43 | > 4420 | 9 | > 21100 | 43000 | > 4 | Toxic | 10.75 | – | – | – | – | – | – | – | – | – | –
Cl.Cl.N=C(N)c1ccc(-n2cc(-c3ccc(C(=N)N)cc3O)nn2)cc1 | 49300 | 16 | 3080 | 2 | 24600 | 4300 | 11 | Non-toxic | – | – | – | – | – | – | – | – | – | – | –
